Source: ChEMBL document CHEMBL2390936, “Phosphonic analogues of glutamic acid as irreversible inhibitors of Staphylococcus aureus endoproteinase GluC: an efficient synthesis and inhibition of the human IgG degradation” (Bioorg Med Chem Lett, 2013)
Calls of active or inactive are those of the source. The rule behind the calls is not given here.

Experiments:
Glutamyl endopeptidase = Glutamyl endopeptidase (Staphylococcus aureus, UniProt P0C1U8); test: Inhibition of Staphylococcus aureus endoproteinase GluC using Ac-Phe-Leu-Glu-ACC as substrate after 30 mins
Chain of Glutamyl endopeptidase (P0C1U8 whole entry): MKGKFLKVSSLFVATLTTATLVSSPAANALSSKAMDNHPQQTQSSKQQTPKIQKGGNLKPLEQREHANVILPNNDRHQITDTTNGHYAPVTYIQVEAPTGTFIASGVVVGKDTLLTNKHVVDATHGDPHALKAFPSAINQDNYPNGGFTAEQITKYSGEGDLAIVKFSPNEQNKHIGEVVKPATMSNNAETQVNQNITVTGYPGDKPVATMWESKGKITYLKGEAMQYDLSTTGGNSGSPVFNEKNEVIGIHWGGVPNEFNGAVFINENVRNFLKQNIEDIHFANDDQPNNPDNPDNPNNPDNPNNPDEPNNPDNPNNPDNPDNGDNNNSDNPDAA
Procedure, shortened: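 V8 protease (75 nM, commercial) in 0.1 M Tris–HCl, 0.05% Tween 20, pH 7.8, 37 °C. Fluorogenic substrate Ac-Phe-Leu-Glu-ACC (Ex 355/Em 460 nm). Enzyme added to substrate plus inhibitor, with [E]0 below [I]0. Observed inhibition rate constants taken from progress curves, giving k2/Ki and Ki.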

[1] = target: T1, Serine protease SplB (Staphylococcus aureus) (UniProt Q53781); test: Inhibition of Staphylococcus aureus SplB protease using Ac-Trp-Glu-Leu-Gln-ACC as substrate at 200 uM after 30 mins
T1 sequence (whole entry): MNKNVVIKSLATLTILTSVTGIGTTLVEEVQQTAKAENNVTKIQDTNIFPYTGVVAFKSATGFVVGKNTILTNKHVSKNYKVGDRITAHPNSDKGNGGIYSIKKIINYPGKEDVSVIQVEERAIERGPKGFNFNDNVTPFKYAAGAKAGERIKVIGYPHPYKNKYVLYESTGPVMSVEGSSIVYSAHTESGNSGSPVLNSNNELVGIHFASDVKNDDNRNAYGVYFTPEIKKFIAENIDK
Procedure, shortened: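 SplB protease (100 nM, recombinant, expressed and purified in-house) in 0.1 M Tris–HCl, 0.01% Triton X-100, pH 7.6, 37 °C. Fluorogenic substrate Ac-Trp-Glu-Leu-Gln-ACC (Ex 355/Em 460 nm). Enzyme added last to substrate plus inhibitor. Percentage inhibition read after 30 min of kinetic measurement with inhibitor at 200 µM.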

Staphylococcus aureus = test: Antibacterial activity against Staphylococcus aureus ATCC […] after 4 to 24 hrs; assay type: functional, organism-based
[2] = target: Glutamyl endopeptidase (Staphylococcus aureus) (UniProt P0C1U8); test: Inhibition of Staphylococcus aureus endoproteinase GluC-mediated human IgG degradation at 100 uM preincubated 1 hr prior to human IgG degradation addition measured after 24 hrs
Chain of Glutamyl endopeptidase (Staphylococcus aureus) (P0C1U8 whole entry, the tested form may be a part): as the sequence (P0C1U8 whole entry) above
Procedure, shortened: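 V8 protease (final 1 µM) pre-incubated 1 h at 37 °C with inhibitor (final 100 µM). Human IgG (final 160 µg/ml) then added and incubated 24 h at 37 °C. DMSO-only control. Fragments separated by gel and visualised by silver staining.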

[3] = target: Glutamyl endopeptidase (Staphylococcus aureus) (UniProt P0C1U8); test: Inhibition of Staphylococcus aureus endoproteinase GluC using Ac-Phe-Leu-Glu-ACC as substrate at 200 uM after 30 mins
Procedure, shortened: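 V8 protease (75 nM) in 0.1 M Tris–HCl, 0.05% Tween 20, pH 7.8, 37 °C, with fluorogenic Ac-Phe-Leu-Glu-ACC (Ex 355/Em 460 nm). Enzyme added last to substrate plus inhibitor. Percentage inhibition recorded after 30 min of kinetic measurement at 200 µM inhibitor.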

CC(C)C[C@H](NC(=O)OC(C)(C)C)C(=O)NC(CCC(=O)O)P(=O)(Oc1ccccc1)Oc1ccccc1 (mixture of isomers)
Ki (Glutamyl endopeptidase): 7.8 µM | inhibition [1]: 0%

CC(C)[C@H](NC(=O)OC(C)(C)C)C(=O)NC(CCC(=O)O)P(=O)(Oc1ccccc1)Oc1ccccc1 (mixture of isomers)
Ki (Glutamyl endopeptidase): 23.3 µM | inhibition [1]: 0%

CC(C)C[C@H](NC(=O)[C@H](Cc1ccccc1)NC(=O)OC(C)(C)C)C(=O)NC(CCC(=O)O)P(=O)(Oc1ccccc1)Oc1ccccc1 (mixture of isomers)
Ki (Glutamyl endopeptidase): 6.2 µM | inhibition (Staphylococcus aureus): inactive | inhibition [1]: 0% | inhibition [2]: Active

CC(C)C[C@H](NC(=O)[C@H](CCC(=O)O)NC(=O)OC(C)(C)C)C(=O)NC(CCC(=O)O)P(=O)(Oc1ccccc1)Oc1ccccc1 (mixture of isomers)
Ki (Glutamyl endopeptidase): 9.5 µM | inhibition [1]: 0%

C[C@H](NC(=O)[C@H](Cc1ccccc1)NC(=O)OC(C)(C)C)C(=O)NC(CCC(=O)O)P(=O)(Oc1ccccc1)Oc1ccccc1 (mixture of isomers)
Ki (Glutamyl endopeptidase): 9.4 µM | inhibition [1]: 0%

C[C@H](NC(=O)[C@H](CCC(=O)O)NC(=O)OC(C)(C)C)C(=O)NC(CCC(=O)O)P(=O)(Oc1ccccc1)Oc1ccccc1 (mixture of isomers)
Ki (Glutamyl endopeptidase): 12.9 µM | inhibition [1]: 0%

CC(C)[C@H](NC(=O)[C@H](Cc1ccccc1)NC(=O)OC(C)(C)C)C(=O)NC(CCC(=O)O)P(=O)(Oc1ccccc1)Oc1ccccc1 (mixture of isomers)
Ki (Glutamyl endopeptidase): 8.15 µM | inhibition [1]: 0%

CC(C)[C@H](NC(=O)[C@H](CCC(=O)O)NC(=O)OC(C)(C)C)C(=O)NC(CCC(=O)O)P(=O)(Oc1ccccc1)Oc1ccccc1 (mixture of isomers)
Ki (Glutamyl endopeptidase): 9.95 µM | inhibition [1]: 0%

CC(C)C[C@H](NC(=O)[C@H](CC(=O)O)NC(=O)OC(C)(C)C)C(=O)NC(CCC(=O)O)P(=O)(Oc1ccccc1)Oc1ccccc1 (mixture of isomers)
inhibition [3]: 41% | inhibition [1]: 0%

CC(C)C[C@H](NC(=O)[C@H](CCC(=O)O)NC(=O)OC(C)(C)C)C(=O)NC(CCC(N)=O)P(=O)(Oc1ccccc1)Oc1ccccc1 (mixture of isomers)
inhibition [3]: 0%

CC(C)[C@H](NC(=O)[C@H](CC(=O)O)NC(=O)OC(C)(C)C)C(=O)NC(CCC(=O)O)P(=O)(Oc1ccccc1)Oc1ccccc1 (mixture of isomers)
inhibition [3]: 50% | inhibition [1]: 0%

C[C@H](NC(=O)OC(C)(C)C)C(=O)NC(CCC(=O)O)P(=O)(Oc1ccccc1)Oc1ccccc1 (mixture of isomers)
inhibition [3]: 39% | inhibition [1]: 0%

C[C@H](NC(=O)[C@H](CC(=O)O)NC(=O)OC(C)(C)C)C(=O)NC(CCC(=O)O)P(=O)(Oc1ccccc1)Oc1ccccc1 (mixture of isomers)
inhibition [3]: 26% | inhibition [1]: 0%

O=C(O)CCC(NC(=O)OCc1ccccc1)P(=O)(Oc1ccccc1)Oc1ccccc1 (racemic)
Ki (Glutamyl endopeptidase): 8.1 µM | inhibition [1]: 0%

CC(=O)NC(CCC(=O)O)P(=O)(Oc1ccccc1)Oc1ccccc1 (racemic)
Ki (Glutamyl endopeptidase): 11.1 µM | inhibition [1]: 0%

GENTAMICIN
MIC (Staphylococcus aureus): 2 mg/L
